The text below walks through data of ChEMBL document CHEMBL1143839, “Antiplasmodial activity of lauryl-lysine oligomers” (Antimicrob Agents Chemother, 2007).

The nature of series [1]: Toxicity against human erythrocytes assessed as hemolysis at 100 uM after 1 hr. The series is classed as cell-based, Erythrocyte. Conditions: read-out: Activity. The essentials: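 Heparinized fresh human blood washed three times in PBS (200 × g, 2 min), mixed with compound in PBS to 4% hematocrit. Incubated 1 h at 37°C with stirring, then centrifuged. Supernatant absorbance read at 460 nm. PBS alone gave baseline and 0.4% Triton X-100 gave 100% lysis. At least two independent experiments.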

For the next series, the system named is MDCK. Nature of the series: Cytotoxicity against dog MDCK cells after 3.5 hrs by Alamar blue assay. Conditions: Canis lupus familiaris. The series is classed as cell-based. The method, boiled down:
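Cells grown to confluence (~3 days) with different compound concentrations in parallel cultures. Viability then read by Alamar blue fluorescence 3.5 h after dye addition. Cycloheximide 10 µM added at start as positive control. IC50 taken as concentration reducing viability by 50%. At least two independent experiments in duplicate.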
(Alamar Blue is a resazurin reagent that responds to reducing activity.)

Series [2] in a line: Ratio of LC50 for erythrocytes to IC50 for Plasmodium falciparum W2. The series is classed as functional.
Series [3] is described as follows: Ratio of IC50 for dog MDCK cells to IC50 for Plasmodium falciparum W2. The series is classed as functional.
Another series relates to Plasmodium falciparum. The series is described as follows: Antiplasmodial activity against Plasmodium falciparum W2 as reduced [3H]hypoxanthine uptake after 18 hrs.

For `NCCCCC(N)C(=O)NCCCCCCCCCCCC(=O)NC(CCCCN)C(=O)O` (stereo not given), the hemolysis at 1 h, 100 µM in series [1] was less than 0.1%. The IC50 (commonly the concentration that gives 50% inhibition) in the series with MDCK is more than 800 µM; with Plasmodium falciparum, 68.2 µM. Besides, the “Ratio LC50/IC50” value in series [2] was more than 700. For the same molecule, the “Ratio IC50” value in series [3] is on record as more than 12.
For `CCCCCCCCCCCC(=O)NC(CCCCN)C(=O)NCCCCCCCCCCCC(=O)NC(CCCCN)C(=O)O` (stereo not given), in that order: 4.9%, more than 100 µM, 3.54 µM, 288 and more than 28.
Taken in the same sequence, the figures for `NCCCCCCCCCCCC(=O)NC(CCCCN)C(=O)NCCCCCCCCCCCC(=O)NC(CCCCN)C(=O)O` (stereo not given) were 0.14%, more than 150 µM, 4.63 µM, 7714 and more than 32.
For `CCCCCCCCCCCC(=O)NC(CCCCN)C(=O)NCCCCCCCCCCCC(=O)NC(CCCCN)C(=O)NCCCCCCCCCCCC(=O)NC(CCCCN)C(=O)O` (stereo not given), in that order: 13.3%, 75 µM, 0.85 µM, 442 and 88.
In the case of `NCCCCC(N)C(=O)NCCCCCCCCCCCC(=O)NC(CCCCN)C(=O)NCCCCCCCCCCCC(=O)NC(CCCCN)C(=O)O` (stereo not given), in series [1], the hemolysis at 1 h, 100 µM is less than 0.1%. The IC50 with MDCK was more than 400 µM; with Plasmodium falciparum, 7.85 µM. The “Ratio LC50/IC50” value in series [2] is listed as more than 6300. In addition, the “Ratio IC50” value in series [3] was more than 51.
For `NCCCCCCCCCCCC(=O)NC(CCCCN)C(=O)NCCCCCCCCCCCC(=O)NC(CCCCN)C(=O)NCCCCCCCCCCCC(=O)NC(CCCCN)C(=O)O` (stereo not given), in that order: 3.4%, 91 µM, 0.14 µM, 10734 and 650.
`NCCCCC(N)C(=O)NCCCCCCCCCCCC(=O)NC(CCCCN)C(=O)NCCCCCCCCCCCC(=O)NC(CCCCN)C(=O)NCCCCCCCCCCCC(=O)NC(CCCCN)C(=O)O` (stereo not given): the hemolysis at 1 h, 100 µM in series [1] came out at 2.3%. The IC50 with MDCK is more than 270 µM; in the series on Plasmodium falciparum, 1.72 µM. Moreover, the “Ratio LC50/IC50” value in series [2] was 1263. Besides, the “Ratio IC50” value in series [3] is more than 157.
Taken in the same sequence, the figures for `CCCCCCCCCCCC(=O)NC(CCCCN)C(=O)NCCCCCCCCCCCC(=O)NC(CCCCN)C(=O)NCCCCCCCCCCCC(=O)NC(CCCCN)C(=O)NCCCCCCCCCCCC(=O)NC(CCCCN)C(=O)O` (stereo not given) were 26.1%, 37 µM, 0.08 µM, 2317 and 1052.
In the case of `NCCCCCCCCCCCC(=O)NC(CCCCN)C(=O)NCCCCCCCCCCCC(=O)NC(CCCCN)C(=O)NCCCCCCCCCCCC(=O)NC(CCCCN)C(=O)NCCCCCCCCCCCC(=O)NC(CCCCN)C(=O)O` (stereo not given), the hemolysis at 1 h, 100 µM in series [1] is 24.6%. The figures for the IC50 with MDCK and with Plasmodium falciparum were more than 75 µM and 1.59 µM, respectively. Also, the “Ratio LC50/IC50” value in series [2] was 126. Further, in series [3], the “Ratio IC50” value is given as more than 47.
